Experimental data as given in ChEMBL document CHEMBL4765336, “Discovery of coumarin derivatives as potent and selective cyclin-dependent kinase 9 (CDK9) inhibitors with high antitumour activity” (Eur J Med Chem, 2020).

Columns and labels:
CDK2/Cyclin A2 = CDK2/Cyclin A2 (Homo sapiens, UniProt P24941); assay: Inhibition of CDK2/Cyclin A (unknown origin) preincubated for 20 mins followed by ATP addition and measured after 120 mins in presence of [33P-gamma] ATP by hotspot kinase assay; type: protein-complex assay
Method in brief: (§1)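 Radiometric filter-binding assay: kinase and substrate in 20 mM Hepes pH 7.5, 10 mM MgCl2, 1 mM EGTA, 0.02% Brij35, 0.02 mg/mL BSA, 0.1 mM Na3VO4, 2 mM DTT, 1% DMSO. Compound (top 1/10/27 μM, 3-fold serial dilutions) preincubated 20 min at 25 °C. ATP plus [γ-33P]ATP added to 10 μM final, reacted 120 min at 25 °C. IC50 from curve fit, duplicate mean.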

[1] = biological target: Cyclin-dependent kinase 7/ cyclin H (Homo sapiens, UniProt P50613); assay: Inhibition of CDK7/Cyclin H (unknown origin) preincubated for 20 mins followed by ATP addition and measured after 120 mins in presence of [33P-gamma] ATP by hotspot kinase assay; type: protein-complex assay; method in brief: as §1
[2] = biological target: Cyclin-dependent kinase 1/cyclin B1 (Homo sapiens, UniProt P06493); assay: Inhibition of CDK1/Cyclin B (unknown origin) preincubated for 20 mins followed by ATP addition and measured after 120 mins in presence of [33P-gamma] ATP by hotspot kinase assay; type: protein-complex assay; method in brief: as §1
[3] = biological target: Cyclin-dependent kinase 2/cyclin E1 (Homo sapiens, UniProt P24941); assay: Inhibition of CDK2/Cyclin E (unknown origin) preincubated for 20 mins followed by ATP addition and measured after 120 mins in presence of [33P-gamma] ATP by hotspot kinase assay; type: protein-complex assay; method in brief: as §1
[4] = biological target: Cyclin-dependent kinase 5/CDK5 activator 1 (Homo sapiens, UniProt Q00535); assay: Inhibition of CDK5/p25 (unknown origin) preincubated for 20 mins followed by ATP addition and measured after 120 mins in presence of [33P-gamma] ATP by hotspot kinase assay; type: protein-complex assay; method in brief: as §1
[5] = biological target: Cyclin-C/Cyclin-dependent kinase 19 (Homo sapiens, UniProt Q9BWU1); assay: Inhibition of CDK19/Cyclin C (unknown origin) preincubated for 20 mins followed by ATP addition and measured after 120 mins in presence of [33P-gamma] ATP by hotspot kinase assay; type: protein-complex assay; method in brief: as §1
[6] = biological target: Glycogen synthase kinase-3 (Homo sapiens) (UniProt P49840+P49841); assay: Inhibition of GSK3alpha/beta (unknown origin) assessed as enzyme activity at 1 uM preincubated for 20 mins followed by ATP addition and measured after 120 mins in presence of [33P-gamma] ATP by hotspot kinase assay relative to control; type: protein assay; parameters: scale not given: the % may be the effect or the level left; details: time 140.0 min
Method in brief: (§2)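 Radiometric filter-binding kinase assay, buffer pH 7.5 with 10 mM MgCl2 and 1% DMSO. Compound tested at a single 1.0 μM, preincubated 20 min at 25 °C. Reaction started with ATP/[γ-33P]ATP at 10 μM final, run 120 min at 25 °C. Remaining % enzyme activity reported, n=2.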

[7] = biological target: Serine/threonine-protein kinase MAK (Homo sapiens) (UniProt P20794); assay: Inhibition of MAK (unknown origin) assessed as enzyme activity at 1 uM preincubated for 20 mins followed by ATP addition and measured after 120 mins in presence of [33P-gamma] ATP by hotspot kinase assay relative to control; parameters: scale not given: the % may be the effect or the level left; details: time 140.0 min; method in brief: as §2
MIA PaCa-2 = assay: Antiproliferative activity against human MIA PaCa-2 cells assessed as inhibition of cell growth incubated for 72 hrs by Celltiter-Glo luminescent assay; type: functional, cell-based; details: MIA PaCa-2, 72 h
Method in brief: (§3)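 Cells seeded in growth medium and held overnight at 37 °C; medium-only wells served as background. DMSO stocks were diluted in medium to 3× final and added; cells incubated 72 h at 37 °C, 5% CO2. Viability read by CellTiter-Glo luminescence after 60 min at room temperature. IC50 from curve fit, mean of duplicate.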

HCT-116 = assay: Antiproliferative activity against human HCT-116 cells assessed as inhibition of cell growth incubated for 72 hrs by Celltiter-Glo luminescent assay; type: functional, cell-based; details: HCT-116, 72 h; method in brief: as §3
A549 = assay: Antiproliferative activity against human A549 cells assessed as inhibition of cell growth incubated for 72 hrs by Celltiter-Glo luminescent assay; type: functional, cell-based; details: A549, 72 h; method in brief: as §3
NCI-H460 = assay: Antiproliferative activity against human NCI-H460 cells assessed as inhibition of cell growth incubated for 72 hrs by Celltiter-Glo luminescent assay; type: functional, cell-based; details: NCI-H460, 72 h; method in brief: as §3
[8] = Metabolic stability in monkey liver microsomes assessed as half life at 1 uM incubated up to 60 mins in presence of NADPH by LC-MS/MS analysis; type: ADME, Macaca mulatta, Microsome; details: rhesus monkey
Method in brief: (§4)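 Liver microsomes (0.5 mg/mL) incubated at 37 °C with compound at 1.0 μM final, 3 mM MgCl2 and 1 mM NADPH in 100 mM PBS pH 7.4. Samples taken at 0, 5, 15, 30, 60 min; remaining parent measured by LC-MS/MS. k = −slope, T1/2 = 0.693/k, CLint = k/microsomal protein concentration. Midazolam served as control.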

[9] = Metabolic stability in monkey liver microsomes assessed as intrinsic clearance at 1 uM incubated up to 60 mins in presence of NADPH by LC-MS/MS analysis; type: ADME, Macaca mulatta, Microsome; details: rhesus monkey, read-out: CLH; method in brief: as §4
[10] = Metabolic stability in dog liver microsomes assessed as half life at 1 uM incubated up to 60 mins in presence of NADPH by LC-MS/MS analysis; type: ADME, Canis lupus familiaris, Microsome; method in brief: as §4
[11] = Metabolic stability in rat liver microsomes assessed as intrinsic clearance at 1 uM incubated up to 60 mins in presence of NADPH by LC-MS/MS analysis; type: ADME, Microsome; details: read-out: CLH; method in brief: as §4
[12] = Half life in ICR mouse at 2 mg/kg, iv measured up to 24 hrs by LC-MS/MS analysis; type: ADME, organism-based; details: in vivo
Method in brief: (§5)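 Male ICR mice (25.1–28.8 g, n=9), fasted 12 h, given a single i.v. dose of 2.0 mg/kg at 0.4 mg/mL in DMSO/PEG200/saline (1:1:3). Blood sampled at 0, 0.083, 0.25, 0.5, 1, 2, 4, 8, 24 h. Plasma ACN-precipitated and quantified by LC-MS/MS. Parameters derived from composite mean plasma concentration-time data.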

[13] = Initial plasma concentration in ICR mouse at 2 mg/kg, iv measured up to 24 hrs by LC-MS/MS analysis; type: ADME, organism-based; method in brief: as §5
[14] = AUC (0 to t) in ICR mouse at 30 mg/kg, po measured up to 24 hrs by LC-MS/MS analysis; type: ADME, organism-based; parameters: route oral, dose 30 mg/kg, time <=24; details: in vivo
Method in brief: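 Male ICR mice (25.1–28.8 g, n=9), fasted overnight (12 h), single oral gavage 30 mg/kg as 3 mg/mL in 0.5% CMC-Na with 0.2% Tween 80. Venous blood drawn into EDTA-K2 at 0, 0.25, 0.5, 1, 2, 4, 8, 24 h. Plasma protein-precipitated with ACN and run on LC-MS/MS (C18, formic acid/ACN). Noncompartmental parameters taken from composite mean concentration-time data.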

MV4-11 = assay: Antitumor activity against human MV4-11 cells xenografted in Balb/c nude mouse assessed as tumor growth inhibition at 40 mg/kg, iv administered once daily for 21 days and measured twice a week by vernier caliper method relative to control; type: functional; details: MV4-11, iv, 504 h, time 21 day, read-out: TGI

Chain of Serine/threonine-protein kinase MAK (Homo sapiens) (P20794 whole entry): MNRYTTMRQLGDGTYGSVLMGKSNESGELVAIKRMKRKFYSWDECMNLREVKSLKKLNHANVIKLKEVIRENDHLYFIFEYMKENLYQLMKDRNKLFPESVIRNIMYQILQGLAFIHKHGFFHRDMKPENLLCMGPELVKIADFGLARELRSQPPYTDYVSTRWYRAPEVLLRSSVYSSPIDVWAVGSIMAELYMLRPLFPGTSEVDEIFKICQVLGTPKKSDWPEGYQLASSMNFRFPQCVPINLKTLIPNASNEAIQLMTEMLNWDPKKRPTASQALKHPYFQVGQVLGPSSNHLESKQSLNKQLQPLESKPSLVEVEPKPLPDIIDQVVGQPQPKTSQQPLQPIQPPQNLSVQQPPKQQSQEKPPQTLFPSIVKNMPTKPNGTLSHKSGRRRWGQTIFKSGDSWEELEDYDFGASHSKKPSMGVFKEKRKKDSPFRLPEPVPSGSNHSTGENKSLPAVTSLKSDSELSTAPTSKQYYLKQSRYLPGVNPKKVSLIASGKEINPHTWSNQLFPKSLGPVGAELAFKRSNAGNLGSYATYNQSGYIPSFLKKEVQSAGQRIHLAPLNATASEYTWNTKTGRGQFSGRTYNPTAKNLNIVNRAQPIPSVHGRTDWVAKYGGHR
Chain of Cyclin-dependent kinase 1/cyclin B1 (P06493 whole entry): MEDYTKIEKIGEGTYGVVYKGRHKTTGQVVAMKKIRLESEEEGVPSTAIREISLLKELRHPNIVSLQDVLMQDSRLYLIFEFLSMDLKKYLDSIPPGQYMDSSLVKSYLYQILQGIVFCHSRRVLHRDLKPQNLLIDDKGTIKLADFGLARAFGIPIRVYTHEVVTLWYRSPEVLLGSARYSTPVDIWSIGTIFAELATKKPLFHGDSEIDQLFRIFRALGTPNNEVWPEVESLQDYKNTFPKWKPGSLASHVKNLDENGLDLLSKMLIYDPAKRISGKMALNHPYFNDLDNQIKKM
Chain of Cyclin-dependent kinase 1/cyclin B1 (P14635 whole entry, further chain): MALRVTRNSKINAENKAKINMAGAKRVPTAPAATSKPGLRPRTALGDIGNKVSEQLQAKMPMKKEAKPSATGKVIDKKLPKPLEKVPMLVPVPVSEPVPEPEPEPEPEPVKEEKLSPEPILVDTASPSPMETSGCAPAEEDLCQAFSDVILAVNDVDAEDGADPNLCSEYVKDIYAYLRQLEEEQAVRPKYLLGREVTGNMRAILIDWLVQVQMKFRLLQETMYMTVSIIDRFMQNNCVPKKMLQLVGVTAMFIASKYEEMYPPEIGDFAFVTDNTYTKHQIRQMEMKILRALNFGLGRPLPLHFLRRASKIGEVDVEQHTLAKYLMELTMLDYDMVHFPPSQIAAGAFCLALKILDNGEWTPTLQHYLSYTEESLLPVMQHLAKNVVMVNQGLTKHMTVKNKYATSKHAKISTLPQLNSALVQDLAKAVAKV
Chain of Cyclin-dependent kinase 7/ cyclin H (P51946 whole entry): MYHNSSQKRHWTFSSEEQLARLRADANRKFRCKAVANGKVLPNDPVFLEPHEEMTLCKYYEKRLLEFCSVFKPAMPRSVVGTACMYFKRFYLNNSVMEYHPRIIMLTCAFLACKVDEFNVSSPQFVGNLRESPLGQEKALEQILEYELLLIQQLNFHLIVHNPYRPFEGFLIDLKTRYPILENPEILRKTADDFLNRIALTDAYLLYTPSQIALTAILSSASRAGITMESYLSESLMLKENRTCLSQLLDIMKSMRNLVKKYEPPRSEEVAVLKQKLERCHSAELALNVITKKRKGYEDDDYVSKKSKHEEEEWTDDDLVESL
Chain of Cyclin-dependent kinase 7/ cyclin H (P50613 whole entry): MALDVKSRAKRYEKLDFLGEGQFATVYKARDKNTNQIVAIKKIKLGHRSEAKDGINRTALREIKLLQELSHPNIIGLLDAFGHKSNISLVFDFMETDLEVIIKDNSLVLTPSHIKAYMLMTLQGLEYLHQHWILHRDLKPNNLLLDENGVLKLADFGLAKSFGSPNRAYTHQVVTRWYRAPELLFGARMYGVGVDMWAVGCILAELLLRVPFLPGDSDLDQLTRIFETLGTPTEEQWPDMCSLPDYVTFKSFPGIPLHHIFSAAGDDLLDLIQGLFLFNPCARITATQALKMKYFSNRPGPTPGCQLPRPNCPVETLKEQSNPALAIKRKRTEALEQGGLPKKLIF
Chain of Cyclin-dependent kinase 5/CDK5 activator 1 (Q00535 whole entry): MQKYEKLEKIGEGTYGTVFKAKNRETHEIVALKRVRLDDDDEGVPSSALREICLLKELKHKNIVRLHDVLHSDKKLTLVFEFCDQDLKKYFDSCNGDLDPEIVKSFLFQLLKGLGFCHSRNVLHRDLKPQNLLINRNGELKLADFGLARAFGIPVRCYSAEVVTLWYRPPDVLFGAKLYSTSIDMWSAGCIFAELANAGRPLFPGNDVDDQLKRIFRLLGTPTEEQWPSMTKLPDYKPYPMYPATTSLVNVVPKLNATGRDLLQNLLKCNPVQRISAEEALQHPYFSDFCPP
Chain of Cyclin-dependent kinase 5/CDK5 activator 1 (Q15078 whole entry, further chain): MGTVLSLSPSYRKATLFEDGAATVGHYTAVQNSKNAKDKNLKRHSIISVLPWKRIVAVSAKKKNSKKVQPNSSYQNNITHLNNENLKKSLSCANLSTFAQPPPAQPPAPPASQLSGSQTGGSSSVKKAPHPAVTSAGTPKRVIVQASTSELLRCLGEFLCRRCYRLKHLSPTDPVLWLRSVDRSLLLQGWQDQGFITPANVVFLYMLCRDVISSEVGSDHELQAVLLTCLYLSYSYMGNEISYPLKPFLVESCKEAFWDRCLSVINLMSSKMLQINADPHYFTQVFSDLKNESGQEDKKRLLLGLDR
Chain of Cyclin-C/Cyclin-dependent kinase 19 (Q9BWU1 whole entry): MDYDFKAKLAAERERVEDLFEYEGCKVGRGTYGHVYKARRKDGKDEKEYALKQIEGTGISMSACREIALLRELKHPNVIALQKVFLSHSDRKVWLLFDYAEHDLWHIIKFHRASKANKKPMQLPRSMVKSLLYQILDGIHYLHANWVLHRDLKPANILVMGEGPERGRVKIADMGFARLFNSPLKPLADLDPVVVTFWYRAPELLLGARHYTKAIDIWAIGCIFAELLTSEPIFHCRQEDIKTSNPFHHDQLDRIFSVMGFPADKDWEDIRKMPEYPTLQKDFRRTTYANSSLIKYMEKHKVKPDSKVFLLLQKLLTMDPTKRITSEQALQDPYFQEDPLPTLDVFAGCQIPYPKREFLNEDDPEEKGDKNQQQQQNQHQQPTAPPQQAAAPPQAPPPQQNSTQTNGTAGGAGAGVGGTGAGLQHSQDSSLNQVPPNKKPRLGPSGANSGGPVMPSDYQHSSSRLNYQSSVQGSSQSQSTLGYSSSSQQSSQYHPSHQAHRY
Chain of Cyclin-C/Cyclin-dependent kinase 19 (P24863 whole entry, further chain): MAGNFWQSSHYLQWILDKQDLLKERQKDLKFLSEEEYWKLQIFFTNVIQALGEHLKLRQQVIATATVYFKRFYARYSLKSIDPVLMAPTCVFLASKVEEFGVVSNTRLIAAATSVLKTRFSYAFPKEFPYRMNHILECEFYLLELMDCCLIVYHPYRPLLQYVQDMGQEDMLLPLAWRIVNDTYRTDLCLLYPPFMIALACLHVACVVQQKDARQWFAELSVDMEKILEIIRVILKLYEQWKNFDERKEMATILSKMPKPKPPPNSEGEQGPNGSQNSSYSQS
Chain of Glycogen synthase kinase-3 (Homo sapiens) (P49840 whole entry, looked up): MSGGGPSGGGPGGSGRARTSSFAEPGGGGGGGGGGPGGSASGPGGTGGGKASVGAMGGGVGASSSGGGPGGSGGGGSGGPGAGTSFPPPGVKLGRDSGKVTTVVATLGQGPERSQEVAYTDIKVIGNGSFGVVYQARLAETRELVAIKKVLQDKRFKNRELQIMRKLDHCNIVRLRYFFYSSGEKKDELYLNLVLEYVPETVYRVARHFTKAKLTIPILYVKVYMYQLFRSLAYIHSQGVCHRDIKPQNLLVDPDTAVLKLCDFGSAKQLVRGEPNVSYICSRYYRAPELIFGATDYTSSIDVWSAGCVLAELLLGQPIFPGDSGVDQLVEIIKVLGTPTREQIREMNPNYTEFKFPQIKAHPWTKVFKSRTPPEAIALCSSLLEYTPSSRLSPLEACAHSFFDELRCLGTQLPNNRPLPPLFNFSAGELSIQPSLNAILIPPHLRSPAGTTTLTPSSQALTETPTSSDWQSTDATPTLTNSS
Chain of Glycogen synthase kinase-3 (Homo sapiens) (P49841 whole entry, looked up): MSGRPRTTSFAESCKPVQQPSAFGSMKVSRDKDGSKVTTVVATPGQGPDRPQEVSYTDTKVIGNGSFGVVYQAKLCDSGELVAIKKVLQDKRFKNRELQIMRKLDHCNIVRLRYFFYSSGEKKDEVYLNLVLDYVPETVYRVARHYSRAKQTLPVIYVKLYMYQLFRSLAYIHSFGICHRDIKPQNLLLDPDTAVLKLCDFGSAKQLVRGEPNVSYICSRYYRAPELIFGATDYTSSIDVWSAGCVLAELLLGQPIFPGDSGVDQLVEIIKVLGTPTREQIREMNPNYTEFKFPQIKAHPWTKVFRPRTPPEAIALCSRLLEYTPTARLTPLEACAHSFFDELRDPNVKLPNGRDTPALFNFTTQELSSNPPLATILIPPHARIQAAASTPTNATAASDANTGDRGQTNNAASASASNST

In the case of `COc1cc(F)ccc1-c1nc(Nc2ccc3c(N4CCOCC4)c(C(C)=O)c(=O)oc3c2)ncc1F`, the IC50 (CDK2/Cyclin A2) is reported as 0.32 µM, the IC50 [1] is reported as 16.6 µM and the IC50 [2] is reported as 1.95 µM. For the same compound, the IC50 [3] was 1.01 µM, the IC50 [4] was 1.26 µM and the IC50 [5] was 15.5 µM. It also gave an Activity [6] of less than 10%, an Activity [7] of less than 10% and an IC50 (MIA PaCa-2) of 0.46 µM. For the same compound, the IC50 (HCT-116) was 0.28 µM, the IC50 (A549) was 0.47 µM and the IC50 (NCI-H460) was 0.64 µM. For the same compound, the half-life at 1 µM [8] was 24.2 min, the microsomal CLint at 1 µM [9] was 57.3 µL/min/mg and the half-life at 1 µM [10] was 14 min. It also gave a microsomal CLint at 1 µM [11] of 689 µL/min/mg, a half-life [12] of 13.8 min and a C0 at 24 h [13] of 3.06 µg/mL. For the same compound, the AUC(0-t) at 24 h [14] was 1.2 µg·h/mL and the inhibition in vivo at 40 mg/kg (MV4-11) was 100%.
